ChEMBL document CHEMBL1641473, “Synthesis, structure, theoretical and experimental in vitro antioxidant/pharmacological properties of α-aryl, N-alkyl nitrones, as potential agents for the treatment of cerebral ischemia” (2011)

Columns and labels:
Format in all cases: functional
[1] = test system: Radical scavenging activity; test: Antioxidant activity of the compound assessed as DPPH radical scavenging activity at 0.5 mM after 2 hrs
Procedure, shortened: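 DPPH radical mixed with nitrone and held 2 h at room temperature in the dark. DPPH absorbance read at 517 nm. RSA% = 100 × (A0 − Ai)/A0, with A0 and Ai the absorbance without and with nitrone. Quadruplicate wells, at least three independent runs; mean ± SEM.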

[2] = Antioxidant activity assessed as trolox equivalents of peroxyl radical scavenging activity by ORAC assay
Procedure, shortened: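 Fluorescein (70 nM) with 2,2'-azobis(2-methylpropionamidine) dihydrochloride (12 mM) and antioxidant in 75 mM phosphate buffer pH 7.4 at 37 °C. Fluorescence recorded every minute for 98 min. Net AUC taken against the blank and plotted against concentration; slope divided by the slope of the Trolox curve from the same assay. Duplicate wells, at least three independent assays.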

Mus musculus = test: Neuroprotective activity in NMRI mouse assessed as protection against t-BHP-induced lethality at 150 mg/kg, ip after 30 mins relative to control; settings: route intraperitoneal
[3] = Antioxidant activity assessed as hydroxyl radical scavenging activity at 50 uM after 2 hrs by benzoic acid method
Procedure, shortened: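 Hydroxyl radical from a Fenton reaction (Fe2+ plus H2O2 10 mmol) hydroxylates benzoate to fluorescent hydroxybenzoates. Incubation 2 h at 37 °C with or without nitrone; fluorescence read at excitation 305 nm, emission 407 nm. RSA% relative to no-nitrone control. Quadruplicate wells, at least three independent runs; mean ± SEM.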

SH-SY5Y [4] = test: Neuroprotective activity against rotenone/oligomycin-A-induced death in human SH-SY5Y cells assessed as protective effect at 1 uM after 2 hrs by MTT assay
Procedure, shortened: (§1)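 Human SH-SY5Y neuroblastoma cells, low passage (<13), grown in 1:1 Ham's F-12/EMEM with 10% heat-inactivated FBS. Seeded at 1×10⁵ cells/well and treated before confluence in EMEM with 1% FBS. Insult was 30 µM rotenone plus 10 µM oligomycin-A for 24 h. Viability read by MTT (2 h, 37 °C, dark), then lysis and absorbance at 540 nm.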

SH-SY5Y [5] = test: Neuroprotective activity against rotenone/oligomycin-A-induced death in human SH-SY5Y cells assessed as increase of cell viability at 1 uM after 2 hrs by MTT assay; procedure, shortened: as §1
[6] = test system: Radical scavenging activity; test: Antioxidant activity of the compound assessed as DPPH radical scavenging activity at 15 mM after 2 hrs
Procedure, shortened: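 DPPH radical added to test compound; mixture kept 2 h at room temperature in the dark, then absorbance read at 517 nm. RSA% = 100×(A0−Ai)/A0, where A0 and Ai are DPPH absorbance without and with compound. Quadruplicate wells, at least three independent runs; mean ± SEM.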

SH-SY5Y [7] = test: Neuroprotective activity against rotenone/oligomycin-A-induced death in human SH-SY5Y cells assessed as increase of cell viability at 10 nM after 2 hrs by MTT assay; procedure, shortened: as §1
SH-SY5Y [8] = test: Neuroprotective activity against rotenone/oligomycin-A-induced death in human SH-SY5Y cells assessed as protective effect at 10 nM after 2 hrs by MTT assay; procedure, shortened: as §1
SH-SY5Y [9] = test: Neuroprotective activity against rotenone/oligomycin-A-induced death in human SH-SY5Y cells assessed as increase of cell viability at 1 mM after 2 hrs by MTT assay; procedure, shortened: as §1
SH-SY5Y [10] = test: Neuroprotective activity against rotenone/oligomycin-A-induced death in human SH-SY5Y cells assessed as protective effect at 1 mM after 2 hrs by MTT assay; procedure, shortened: as §1

| SMILES | Activity [1] | Activity (Trolox equivalents) [2] | Activity (Mus musculus) | Activity [3] | Activity (SH-SY5Y [4]) | Activity (SH-SY5Y [5]) | Activity [6] | Activity (SH-SY5Y [7]) | Activity (SH-SY5Y [8]) | Activity (SH-SY5Y [9]) | Activity (SH-SY5Y [10]) |
| --- | --- | --- | --- | --- | --- | --- | --- | --- | --- | --- | --- |
| COc1cc(Br)c(/C=[N+](\[O-])C(C)(C)C)cc1O | 31.1% | 5.58 | 87% | 96.3% | 11% | 65% | – | – | – | – | – |
| C/[N+]([O-])=C/c1ccccc1 | 0.8% | 0 | – | 95.3% | 18.7% | 64.7% | – | – | – | – | – |
| COc1cc(Br)c(/C=[N+](\[O-])C(C)(C)C)cc1OC | 0.8% | 0.03 | 70% | 96.3% | 0% | 63.1% | – | – | – | – | – |
| CC(C)(C)/[N+]([O-])=C/c1ccccc1 | 1.4% | 0 | 73% | 94.9% | 18.6% | 69.6% | – | – | – | – | – |
| [O-]/[N+](=C\c1ccccc1)Cc1ccccc1 | 0.6% | 0.01 | 111% | 95.7% | 18.4% | 70.8% | – | – | – | – | – |
| COc1cc(/C=C/C(=O)CC(=O)/C=C/c2ccc(O)c(OC)c2)ccc1O [CURCUMIN] | – | – | 106% | 96.8% | – | – | 35% | – | – | – | – |
| COc1cc(/C=[N+](\[O-])Cc2ccccc2)c(Br)cc1O | 40.7% | 6.4 | – | 95.7% | 13.4% | 62.8% | – | – | – | – | – |
| O=c1c(O)c(-c2ccc(O)c(O)c2)oc2cc(O)cc(O)c12 | – | 10.5 | – | 96.6% | – | – | 94.2% | – | – | – | – |
| COc1ccc2c(c1)cc(/C=[N+](\[O-])C(C)(C)C)n2C | 4.8% | 7.98 | 50% | – | 4.4% | 62.8% | – | – | – | – | – |
| Cc1c(C)c2c(c(C)c1O)CCC(C)(C(=O)O)O2 (stereo not drawn) | – | 1 | – | 94.3% | – | – | – | – | – | – | – |
| COc1ccc2[nH]cc(CCNC(C)=O)c2c1 [MELATONIN] | – | – | – | – | – | – | – | 59% | 17% | – | – |
| CC(C)(C)/[N+]([O-])=C/c1cccnc1Br | 3.9% | 0.01 | 76% | 95.1% | 24% | 60.1% | – | – | – | – | – |
| COc1cc(/C=[N+](\[O-])Cc2ccccc2)ccc1O | 88.2% | 2.93 | – | 96.9% | 16.9% | 63.9% | – | – | – | – | – |
| CC(C)(C)/[N+]([O-])=C/c1c[nH]c2ccccc12 | 1.2% | 3.69 | 60% | – | 8% | 64.1% | – | – | – | – | – |
| COc1cc(Br)c(/C=[N+](\[O-])Cc2ccccc2)cc1O | 25.9% | 7.36 | 111% | 94.6% | 8.7% | 64.2% | – | – | – | – | – |
| CC(=O)N[C@@H](CS)C(=O)O [ACETYLCYSTEINE] | – | – | – | – | – | – | – | – | – | 63.1% | 25% |
| CC(C)(C)/[N+]([O-])=C/c1cccnc1Cl | 1.6% | 0.01 | 74% | 94.9% | 0% | 61.4% | – | – | – | – | – |
| COc1cc(Br)c(/C=[N+](\[O-])Cc2ccccc2)cc1OC | 0.2% | 0.03 | 116% | 95.1% | 3% | 65.3% | – | – | – | – | – |
| COc1cc(/C=[N+](/C)[O-])ccc1O | 87.6% | 3.35 | – | 96.5% | – | – | – | – | – | – | – |
